Active and inactive are the calls of the source.
Legend:
Rattus norvegicus [1] = experiment: Antiinflammatory activity in Sprague-Dawley rat model of carrageenan-induced paw edema assessed as volume of paw edema at 20 mg/kg, po administered 2 hrs post carrageenan challenge measured after 60 mins by plethysmometry (reference value: 2.73 +/- 0.07 ml); format: functional
Mus musculus [2] = experiment: Antinociceptive activity in CD1 albino mouse model of acetic acid-induced visceral pain assessed as number of writhes at 3 mg/kg, po pretreated for 30 mins before acetic acid challenge measured after 5 mins (reference value: 30.5 +/- 1.7); format: functional
Mus musculus [3] = experiment: Antinociceptive activity in CD1 albino mouse model of acetic acid-induced visceral pain assessed as number of writhes at 10 mg/kg, po pretreated for 30 mins before acetic acid challenge measured after 5 mins (reference value: 30.5 +/- 1.7); format: functional
Mus musculus [4] = experiment: Antinociceptive activity in CD1 albino mouse model of acetic acid-induced visceral pain assessed as number of writhes at 20 mg/kg, po pretreated for 30 mins before acetic acid challenge measured after 5 mins (reference value: 30.5 +/- 1.7); format: functional
Mus musculus [5] = experiment: Antinociceptive activity in CD1 albino mouse model of acetic acid-induced visceral pain assessed as number of writhes at 3 mg/kg, po pretreated for 60 mins before acetic acid challenge measured after 5 mins (reference value: 32.5 +/- 2.4); format: functional
Mus musculus [6] = experiment: Antinociceptive activity in CD1 albino mouse model of acetic acid-induced visceral pain assessed as number of writhes at 20 mg/kg, po pretreated for 60 mins before acetic acid challenge measured after 5 mins (reference value: 32.5 +/- 2.4); format: functional
Mus musculus [7] = experiment: Antinociceptive activity in po dosed CD1 albino mouse model of acetic acid-induced visceral pain assessed as number of writhes pretreated for 30 to 60 mins before acetic acid challenge measured after 5 mins; format: functional, organism-based
Rattus norvegicus [8] = experiment: Antihyperalgesic effect in Sprague-Dawley rat model of monosodium iodoacetate-induced osteoarthritis assessed as withdrawal threshold at 3 mg/kg, ip administered 14 days post MIA challenge measured after 30 mins by paw pressure test (reference value: 37.8 +/- 3.3 g); format: functional
How it was run: (§1)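 Male Sprague–Dawley rats (200–250 g). MIA (2 mg/25 µL) was injected into the left tibiotarsal joint on day 0 under 2% isoflurane; controls received 25 µL saline. On day 14 compound or vehicle was given at time 0. Paw pressure threshold (g) was read with an analgesimeter using a blunt conical probe on the dorsal paw at 30, 60, 90 and 120 min. Mean ± s.e.m., 6 rats.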

Rattus norvegicus [9] = experiment: Antihyperalgesic effect in Sprague-Dawley rat model of monosodium iodoacetate-induced osteoarthritis assessed as withdrawal threshold at 10 mg/kg, ip administered 14 days post MIA challenge measured after 30 mins by paw pressure test (reference value: 37.8 +/- 3.3 g); format: functional; how it was run: as §1
Rattus norvegicus [10] = experiment: Antihyperalgesic effect in Sprague-Dawley rat model of monosodium iodoacetate-induced osteoarthritis assessed as withdrawal threshold at 20 mg/kg, ip administered 14 days post MIA challenge measured after 30 mins by paw pressure test (reference value: 37.8 +/- 3.3 g); format: functional; how it was run: as §1
Rattus norvegicus [11] = experiment: Antihyperalgesic effect in Sprague-Dawley rat model of monosodium iodoacetate-induced osteoarthritis assessed as withdrawal threshold at 20 mg/kg, ip administered 14 days post MIA challenge measured after 90 mins by paw pressure test (reference value: 37.8 +/- 3.1 g); format: functional; how it was run: as §1
Rattus norvegicus [12] = experiment: Antihyperalgesic effect in Sprague-Dawley rat model of monosodium iodoacetate-induced osteoarthritis assessed as withdrawal threshold at 3 mg/kg, ip administered 14 days post MIA challenge measured after 120 mins by paw pressure test (reference value: 39.2 +/- 4 g); format: functional; how it was run: as §1
Rattus norvegicus [13] = experiment: Antihyperalgesic effect in Sprague-Dawley rat model of monosodium iodoacetate-induced osteoarthritis assessed as withdrawal threshold at 20 mg/kg, ip administered 14 days post MIA challenge measured after 120 mins by paw pressure test (reference value: 39.2 +/- 4 g); format: functional; how it was run: as §1
HaCaT [14] = experiment: Antiproliferative activity against human HaCaT cells after 24 hrs by BrdU incorporation assay; format: functional, cell-based
How it was run: (§2)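 HaCaT human keratinocytes were grown in high-glucose DMEM with 10% FBS and 2 mM L-glutamine at 37 °C and 5% CO2 to 80% confluency. Cells were treated 24 h with compound at 1, 10 or 50 µM (final DMSO ≤0.1%). Proliferation was read by BrdU incorporation as % of DMSO control; three experiments.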

HaCaT [15] = experiment: Antiproliferative activity against human HaCaT cells at 50 uM after 24 hrs by BrdU incorporation assay; format: functional, cell-based; how it was run: as §2
Rattus norvegicus [16] = experiment: Antiinflammatory activity in Sprague-Dawley rat model of carrageenan-induced paw edema assessed as paw volume at 3 mg/kg, po administered 2 hrs post carrageenan challenge measured after 90 mins by plethysmometry (reference value: 37.2 +/- 3.4 ml); format: functional
Rattus norvegicus [17] = experiment: Antiinflammatory activity in Sprague-Dawley rat model of carrageenan-induced paw edema assessed as paw volume at 3 mg/kg, po administered 2 hrs post carrageenan challenge measured after 120 mins by plethysmometry (reference value: 34.5 +/- 4.4 ml); format: functional
Rattus norvegicus [18] = experiment: Antiinflammatory activity in Sprague-Dawley rat model of carrageenan-induced paw edema assessed as volume of paw edema at 3 mg/kg, po administered 2 hrs post carrageenan challenge measured after 60 mins by plethysmometry (reference value: 2.73 +/- 0.07 ml); format: functional
Rattus norvegicus [19] = experiment: Antiinflammatory activity in Sprague-Dawley rat model of carrageenan-induced […] at 10 mg/kg, po administered 2 hrs post carrageenan challenge measured after 30 mins by […] (reference value: 34.1 +/- 2.3 ml); format: functional
Rattus norvegicus [20] = experiment: Antiinflammatory activity in Sprague-Dawley rat model of carrageenan-induced paw edema assessed as paw volume at 10 mg/kg, po administered 2 hrs post carrageenan challenge measured after 90 mins by plethysmometry (reference value: 37.2 +/- 3.4 ml); format: functional
Rattus norvegicus [21] = experiment: Antiinflammatory activity in Sprague-Dawley rat model of carrageenan-induced […] at 10 mg/kg, po administered 2 hrs post carrageenan challenge measured after 120 mins by […] (reference value: 34.5 +/- 4.4 ml); format: functional
Rattus norvegicus [22] = experiment: Antiinflammatory activity in Sprague-Dawley rat model of carrageenan-induced paw edema assessed as paw volume at 20 mg/kg, po administered 2 hrs post carrageenan challenge measured after 30 mins by plethysmometry (reference value: 34.1 +/- 2.3 ml); format: functional
Rattus norvegicus [23] = experiment: Antihyperalgesic activity in Sprague-Dawley rat model of carrageenan-induced inflammatory pain assessed as paw pressure threshold at 3 mg/kg, po administered 2 hrs post carrageenan challenge measured after 30 mins by paw pressure test (reference value: 34.1 +/- 2.3 g)
Rattus norvegicus [24] = experiment: Antihyperalgesic activity in Sprague-Dawley rat model of carrageenan-induced inflammatory pain assessed as paw pressure threshold at 3 mg/kg, po administered 2 hrs post carrageenan challenge measured after 60 mins by paw pressure test (reference value: 35.4 +/- 3.6 g)
Rattus norvegicus [25] = experiment: Antihyperalgesic activity in Sprague-Dawley rat model of carrageenan-induced inflammatory pain assessed as paw pressure threshold at 20 mg/kg, po administered 2 hrs post carrageenan challenge measured after 90 mins by paw pressure test (reference value: 37.2 +/- 3.4 g)

Cc1c(CCOCCCF)cc(-c2ccc(S(C)(=O)=O)cc2)n1-c1ccc(F)cc1 gave an Activity (Rattus norvegicus [1]) of 2.06 mL, an Activity (Mus musculus [2]) of 21.8 and an Activity (Mus musculus [3]) of 11.4. The Activity (Mus musculus [4]) was 10.7, the Activity (Mus musculus [5]) was 24.6 and the Activity (Mus musculus [6]) was 16.9. For the same compound, the Activity (Mus musculus [7]) was “Dose-dependent effect”, the Activity (Rattus norvegicus [8]) was 47.9 g and the Activity (Rattus norvegicus [9]) was 50.3 g. For the same compound, the Activity (Rattus norvegicus [10]) was 51.3 g, the Activity (Rattus norvegicus [11]) was 43.8 g and the Activity (Rattus norvegicus [12]) was 39 g. The Activity (Rattus norvegicus [13]) was 37.1 g, the Activity (HaCaT [14]) was “Dose-dependent effect” and the Activity (HaCaT [15]) was “Active”. The Activity (Rattus norvegicus [16]) was 44.8 g, the Activity (Rattus norvegicus [17]) was 36.2 g and the Activity (Rattus norvegicus [18]) was 2.38 mL. The Activity (Rattus norvegicus [19]) was 51.7 g, the Activity (Rattus norvegicus [20]) was 47.2 g and the Activity (Rattus norvegicus [21]) was 38.1 g. It also gave an Activity (Rattus norvegicus [22]) of 53.9 g, an Activity (Rattus norvegicus [23]) of 45.2 g and an Activity (Rattus norvegicus [24]) of 49.2 g. It also gave an Activity (Rattus norvegicus [25]) of 44.9 g.

— ChEMBL document CHEMBL3758101, “Synthesis and biological evaluation of fluorinated 1,5-diarylpyrrole-3-alkoxyethyl ether derivatives as selective COX-2 inhibitors endowed with anti-inflammatory activity” (Eur J Med Chem, 2016)
